Active and inactive are the calls of the source. The rule behind the calls is not given here.
How the values were obtained:
[1] = target: T1, Metabotropic glutamate receptor 4 (Homo sapiens, UniProt Q14833); test: (§1) Positive allosteric modulation of human mGlu4 receptor expressed in CHO cells co-expressing Gqi5 assessed as increase in glutamate-induced calcium mobilization preincubated for 142 secs followed by EC20 glutamate addition and subsequent EC80 glutamate addition after 147 secs by Fluo-4-AM dye based fluorescence assay; type: functional, cell-based
T1 sequence (Q14833 whole entry): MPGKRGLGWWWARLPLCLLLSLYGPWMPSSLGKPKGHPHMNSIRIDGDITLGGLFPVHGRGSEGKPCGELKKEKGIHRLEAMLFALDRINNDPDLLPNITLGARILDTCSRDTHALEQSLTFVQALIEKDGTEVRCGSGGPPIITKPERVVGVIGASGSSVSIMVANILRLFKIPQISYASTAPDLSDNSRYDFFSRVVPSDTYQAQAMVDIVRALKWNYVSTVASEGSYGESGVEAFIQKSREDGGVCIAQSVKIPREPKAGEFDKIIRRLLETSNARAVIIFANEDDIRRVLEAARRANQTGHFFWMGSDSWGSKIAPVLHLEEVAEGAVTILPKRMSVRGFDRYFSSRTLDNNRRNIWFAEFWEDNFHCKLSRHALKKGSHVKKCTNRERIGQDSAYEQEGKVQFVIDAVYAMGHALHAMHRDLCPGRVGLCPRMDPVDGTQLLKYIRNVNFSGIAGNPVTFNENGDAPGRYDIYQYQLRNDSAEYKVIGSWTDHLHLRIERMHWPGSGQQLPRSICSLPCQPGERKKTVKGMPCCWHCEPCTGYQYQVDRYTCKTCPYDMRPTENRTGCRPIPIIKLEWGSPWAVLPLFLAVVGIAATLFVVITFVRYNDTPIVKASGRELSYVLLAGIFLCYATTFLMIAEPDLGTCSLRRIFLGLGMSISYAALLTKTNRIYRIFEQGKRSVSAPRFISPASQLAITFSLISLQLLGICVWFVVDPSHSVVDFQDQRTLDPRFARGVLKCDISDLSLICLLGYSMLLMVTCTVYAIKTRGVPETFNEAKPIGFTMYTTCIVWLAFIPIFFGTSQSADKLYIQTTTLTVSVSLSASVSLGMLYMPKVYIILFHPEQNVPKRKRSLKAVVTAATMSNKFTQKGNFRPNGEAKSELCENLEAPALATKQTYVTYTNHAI
In short: (§2)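 CHO cells expressing human mGlu4 and Gqi5, plated at 30,000 cells/well and grown overnight at 37 °C, 5% CO2. Cells were loaded with 1 μM Fluo-4 AM for 45 min at 37 °C in HBSS/20 mM HEPES/2.5 mM probenecid. Compounds were run as 10-point, 1:3 dilution series. After 142 s, EC20 glutamate was added; 147 s later, EC80 glutamate. Fluorescence was normalized to the maximal glutamate response. EC50 and %Glu Max were fitted by four-parameter logistic, with maximum normalized to PHCCC.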

[2] = target: T1, Metabotropic glutamate receptor 4; test: as §1, with “measured” for “subsequent EC80 glutamate addition”, “assay relative to control” for “assay”; type: functional, cell-based; in short: as §2
[3] = target: T2, AhR (read out as CYP1A2 induction) (Homo sapiens, UniProt P35869); test: Activation of AhR (unknown origin) assessed as CYP1A2 induction relative to control; type: ADME; details: read-out: FC
T2 sequence (P35869 whole entry): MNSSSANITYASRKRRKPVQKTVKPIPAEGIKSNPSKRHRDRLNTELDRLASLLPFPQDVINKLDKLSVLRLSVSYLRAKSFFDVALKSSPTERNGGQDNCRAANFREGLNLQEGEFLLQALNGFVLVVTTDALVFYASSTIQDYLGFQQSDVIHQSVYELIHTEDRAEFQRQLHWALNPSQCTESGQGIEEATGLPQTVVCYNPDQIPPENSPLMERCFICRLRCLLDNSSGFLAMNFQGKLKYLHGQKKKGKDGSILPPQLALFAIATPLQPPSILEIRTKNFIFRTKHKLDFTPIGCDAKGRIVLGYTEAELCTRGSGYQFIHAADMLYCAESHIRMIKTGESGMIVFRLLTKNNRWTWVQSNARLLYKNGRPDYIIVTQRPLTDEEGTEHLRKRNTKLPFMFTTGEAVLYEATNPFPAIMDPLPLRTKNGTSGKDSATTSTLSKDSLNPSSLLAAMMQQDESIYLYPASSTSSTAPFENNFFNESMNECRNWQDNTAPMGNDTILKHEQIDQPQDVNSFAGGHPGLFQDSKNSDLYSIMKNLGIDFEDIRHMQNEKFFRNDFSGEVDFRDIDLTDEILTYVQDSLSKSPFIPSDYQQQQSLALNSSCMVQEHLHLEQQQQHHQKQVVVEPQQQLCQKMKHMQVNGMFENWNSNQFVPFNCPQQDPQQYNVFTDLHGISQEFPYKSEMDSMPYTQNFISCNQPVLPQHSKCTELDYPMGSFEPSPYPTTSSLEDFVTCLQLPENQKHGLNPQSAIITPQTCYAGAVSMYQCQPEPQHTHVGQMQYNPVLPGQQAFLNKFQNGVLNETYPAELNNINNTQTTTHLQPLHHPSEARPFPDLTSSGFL

[4] = Intrinsic clearance in human liver microsomes at 1 uM preincubated for 5 mins followed by NADPH addition measured up to 45 mins by LC-MS/MS analysis; type: ADME, Microsome; details: read-out: CLH
In short: (§3)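 Intrinsic and predicted hepatic clearance derived from liver microsome incubations.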

[5] = Intrinsic clearance in rat liver microsomes at 1 uM preincubated for 5 mins followed by NADPH addition measured up to 45 mins by LC-MS/MS analysis; type: ADME, Microsome; details: read-out: CLH; in short: as §3
[6] = Fraction unbound in human plasma after 4 hrs by equilibrium dialysis method; type: ADME, cell-free
[7] = Fraction unbound in rat plasma after 4 hrs by equilibrium dialysis method; type: ADME, cell-free
Cytochrome P450 1A2 = target: T3, Cytochrome P450 1A2 (Homo sapiens, UniProt P05177); test: Inhibition of CYP1A2 in human liver microsomes using phenacetin as substrate preincubated for 15 mins followed by substrate addition and measured after 8 mins by LC-MS/MS analysis; type: ADME
T3 sequence (P05177 whole entry): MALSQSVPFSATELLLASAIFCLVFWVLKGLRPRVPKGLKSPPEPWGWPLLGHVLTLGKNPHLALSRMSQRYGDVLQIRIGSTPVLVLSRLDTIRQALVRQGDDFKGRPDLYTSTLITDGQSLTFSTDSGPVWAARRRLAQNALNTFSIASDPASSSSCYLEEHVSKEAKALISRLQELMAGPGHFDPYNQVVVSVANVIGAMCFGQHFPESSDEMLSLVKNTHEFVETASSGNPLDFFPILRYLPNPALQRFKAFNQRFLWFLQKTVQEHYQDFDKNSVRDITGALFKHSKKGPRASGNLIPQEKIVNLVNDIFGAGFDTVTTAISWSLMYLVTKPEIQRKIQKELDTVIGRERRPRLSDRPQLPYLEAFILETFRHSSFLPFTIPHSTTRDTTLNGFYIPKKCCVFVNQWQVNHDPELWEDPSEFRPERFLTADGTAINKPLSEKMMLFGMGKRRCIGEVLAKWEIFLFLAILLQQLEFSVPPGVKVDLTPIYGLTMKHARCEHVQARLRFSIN
In short: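 IC50 for CYP1A2 inhibition determined in human liver microsomes using specific probe substrate-metabolite pairs.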

[8] = target: Metabotropic glutamate receptor 4 (Rattus norvegicus, UniProt P31423); test: (§4) Positive allosteric modulation of rat mGlu4 receptor expressed in HEK cells co-expressing GIRK1/2 assessed as increase in glutamate-induced thallium flux preincubated for 140 secs followed by glutamate addition and measured after 2.5 mins by FluoZin-2-AM dye based fluorescence assay; type: cell-based
Metabotropic glutamate receptor 4 (Rattus norvegicus, UniProt P31423), sequence (P31423 whole entry): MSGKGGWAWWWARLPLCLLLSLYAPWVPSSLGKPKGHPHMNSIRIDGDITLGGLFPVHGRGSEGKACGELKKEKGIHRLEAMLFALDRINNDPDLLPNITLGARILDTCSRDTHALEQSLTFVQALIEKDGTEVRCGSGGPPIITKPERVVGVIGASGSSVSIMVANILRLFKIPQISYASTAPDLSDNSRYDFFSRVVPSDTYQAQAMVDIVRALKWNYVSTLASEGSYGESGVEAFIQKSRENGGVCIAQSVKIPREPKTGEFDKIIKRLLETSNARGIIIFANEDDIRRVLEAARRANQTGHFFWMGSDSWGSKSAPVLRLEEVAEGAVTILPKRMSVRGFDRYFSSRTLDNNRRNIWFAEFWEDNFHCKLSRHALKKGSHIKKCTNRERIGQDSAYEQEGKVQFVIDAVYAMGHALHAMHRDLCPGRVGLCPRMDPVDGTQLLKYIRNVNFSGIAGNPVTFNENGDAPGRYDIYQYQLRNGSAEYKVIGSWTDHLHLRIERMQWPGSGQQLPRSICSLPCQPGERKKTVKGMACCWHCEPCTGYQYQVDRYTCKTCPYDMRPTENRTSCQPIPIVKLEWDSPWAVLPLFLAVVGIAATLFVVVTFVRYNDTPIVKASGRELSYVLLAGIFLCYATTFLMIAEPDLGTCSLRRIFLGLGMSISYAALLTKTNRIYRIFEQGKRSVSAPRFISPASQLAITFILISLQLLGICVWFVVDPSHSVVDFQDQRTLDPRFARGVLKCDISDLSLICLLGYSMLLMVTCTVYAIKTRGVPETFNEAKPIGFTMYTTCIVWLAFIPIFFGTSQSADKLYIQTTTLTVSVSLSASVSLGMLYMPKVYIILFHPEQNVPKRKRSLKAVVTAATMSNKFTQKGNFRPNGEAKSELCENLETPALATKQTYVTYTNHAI
In short: (§5)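 HEK cells co-expressing rat mGlu4 and GIRK1/2 were loaded for 1 h at room temperature with FluoZin-2 AM (330 nM final) in HBSS/20 mM HEPES pH 7.4. Compound was incubated 140 s, then thallium buffer with or without agonist was added. Reading continued for 2.5 min at room temperature. Potency was fitted by four-parameter logistic.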

[9] = target: Metabotropic glutamate receptor 4 (Rattus norvegicus) (UniProt P31423); test: as §4, with “assay relative to control” for “assay”; type: cell-based; in short: as §5
Metabotropic glutamate receptor 4 (Rattus norvegicus), sequence (P31423 whole entry): as above

[10] = Clearance in rat administered as iv cassette dose; type: ADME, organism-based; details: in vivo
In short: (§6)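 IV cassette in male Sprague-Dawley rats (~300 g, n = 1 per experiment), cannulated in carotid artery and jugular vein and acclimated about one week. Plasma clearance, Vss, t1/2 and MRT were derived.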

[11] = Half life in rat administered as iv cassette dose; type: ADME, organism-based; details: in vivo; in short: as §6
[12] = Plasma concentration in rat administered as iv cassette dose; type: ADME, organism-based; details: in vivo
In short: (§7)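 Cassette dosing in male Sprague-Dawley rats (~300 g, n = 1 per experiment), with carotid artery and jugular vein catheters. Animals acclimated about one week with food and water ad libitum. Plasma (ng/mL) and brain (ng/g) levels were measured and Kp calculated.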

[13] = Drug uptake in rat brain administered as iv cassette dose; type: ADME, organism-based; details: in vivo; in short: as §7
[14] = Brain to plasma partition coefficient, Kp of the compound in rat administered as iv cassette dose; type: ADME, organism-based; details: brain and plasma, read-out: Kp; in short: as §7
Rattus norvegicus = test: Reversal of haloperidol-induced catalepsy in Sprague-Dawley rat assessed as decrease in latency to remove forepaws from bar at 10 mg/kg, po administered 30 mins prior to test; type: functional, organism-based
In short: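 Male Sprague-Dawley rats were randomized and given haloperidol 0.75 mg/kg i.p., then 60 min in home cage. Vehicle or compound (10 mg/kg) was given orally 30 min before catalepsy testing, N = 11–12 rats/group. Data analyzed by one-way ANOVA with Dunnett's test versus vehicle + haloperidol.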

[15] = Plasma concentration in Sprague-Dawley rat model of haloperidol-induced catalepsy at 10 mg/kg, po; type: ADME, organism-based; details: in vivo
In short: (§8)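 Male Sprague-Dawley rats given haloperidol 0.75 mg/kg i.p., then returned to cages for 60 min. Compound 10 mg/kg was dosed orally 30 min before catalepsy testing. Plasma, brain and CSF were then assayed, and free levels reported.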

[16] = Unbound plasma concentration in Sprague-Dawley rat model of haloperidol-induced catalepsy at 10 mg/kg, po; type: ADME, organism-based; details: in vivo; in short: as §8
[17] = Drug uptake in brain of Sprague-Dawley rat model of haloperidol-induced catalepsy at 10 mg/kg, po; type: ADME, organism-based; details: in vivo, read-out: Drug uptake; in short: as §8
[18] = Unbound drug level in brain of Sprague-Dawley rat model of haloperidol-induced catalepsy at 10 mg/kg, po; type: ADME, organism-based; details: in vivo; in short: as §8
[19] = Drug uptake in cerebrospinal fluid of Sprague-Dawley rat model of haloperidol-induced catalepsy at 10 mg/kg, po; type: ADME, organism-based; details: in vivo, read-out: Drug uptake; in short: as §8
[20] = AUC in rat at 15 mg/kg, po qd for 4 days measured on day 1 post dose; details: in vivo
[21] = AUC in rat at 15 mg/kg, po qd for 4 days measured on day 4 post dose; details: in vivo
[22] = Cmax in rat at 15 mg/kg, po qd for 4 days measured on day 1 post dose; details: in vivo
[23] = Cmax in rat at 15 mg/kg, po qd for 4 days measured on day 4 post dose; details: in vivo

- EC50 [1]: 860 nM
- %max [2]: 83.5%
- fold induction [3]: 6.4
- CLint scaled at 1 µM [4]: 7.2 mL/min/kg
- CLint scaled at 1 µM [5]: 62.5 mL/min/kg
- fraction unbound at 4 h [6]: 0.023
- fraction unbound at 4 h [7]: 0.023
- IC50 (Cytochrome P450 1A2): 3200 nM
- EC50 [8]: 501 nM
- %max [9]: 98.7%
- clearance [10]: 37.8 mL/min/kg
- half-life [11]: 1.46 h
- Cp [12]: 60.5 ng/mL
- Drug uptake [13]: 285 ng/g
- Kp [14]: 4.7
- AUC at 96 h [20]: 624 ng·h/mL
- AUC at 96 h [21]: 690 ng·h/mL
- Cmax [22]: 86.3 ng/mL
- Cmax [23]: 62.8 ng/mL
Structure (SMILES): CC(C)(C)Cc1noc2cc(Nc3n[nH]c4nccnc34)ccc12
- Activity (Rattus norvegicus): Active
- concentration [15]: 450 nM
- Cp(f) [16]: 11.2 nM
- concentration [17]: 958 nM
- Drug uptake(free) [18]: 5.8 nM
- concentration [19]: 627 nM
